Results as given in ChEMBL document CHEMBL1155909, “Discovery and stereoselective synthesis of the novel isochroman neurokinin-1 receptor antagonist 'CJ-17,493'” (Bioorg Med Chem, 2008).

Assays:
[1] = tested on: Gerbillinae; test: Inhibition of [Sar9, Met(O2)11]SP-induced foot tapping in sc dosed gerbil
[2] = tested on: Mustela putorius furo; test: Antiemetic activity against cisplatin-induced emesis in sc dosed ferrets; type: functional, organism-based
In short: (§1)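 Ferrets were given the test compound sc 30 min before cisplatin (10 mg/kg, ip). Retching and vomiting/gagging episodes were counted against vehicle control. Groups were n = 4–5, data are mean ± SEM, and Student's t-test was used. Results are given as ED90 (mg/kg, sc) or as % inhibition at the stated dose.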

[3] = molecular target: Substance-P receptor (Homo sapiens, UniProt P25103); test: Displacement of [3H]SP from NK1 receptor in human IM9 cells
Chain of Substance-P receptor (P25103 whole entry): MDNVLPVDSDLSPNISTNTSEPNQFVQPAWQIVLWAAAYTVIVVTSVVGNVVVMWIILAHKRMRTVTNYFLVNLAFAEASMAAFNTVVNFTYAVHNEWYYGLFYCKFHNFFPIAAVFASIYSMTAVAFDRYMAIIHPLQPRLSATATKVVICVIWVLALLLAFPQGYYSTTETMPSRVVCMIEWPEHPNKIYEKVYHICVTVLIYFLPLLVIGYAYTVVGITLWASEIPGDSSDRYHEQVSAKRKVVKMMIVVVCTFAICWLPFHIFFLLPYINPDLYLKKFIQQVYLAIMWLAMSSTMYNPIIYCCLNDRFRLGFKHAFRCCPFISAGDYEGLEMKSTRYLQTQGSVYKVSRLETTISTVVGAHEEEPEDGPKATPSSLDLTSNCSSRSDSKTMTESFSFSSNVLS

[4] = tested on: Gerbillinae; test: Inhibition of [Sar9, Met(O2)11]SP-induced foot tapping in gerbil at 0.1 mg/kg, sc relative to CP-122721; conditions: for inhibition in vivo at 0.1 mg/kg / inhibition (INH): route subcutaneous, dose 0.1 mg/kg
[5] = tested on: Mustela putorius furo; test: Antiemetic activity against cisplatin-induced emesis in ferrets at 0.1 mg/kg, sc; type: functional; conditions: route subcutaneous
In short: as §1

[6] = molecular target: CYP2D6 (Homo sapiens, UniProt P10635); test: (§2) Inhibition of human CYP2D6 at 5 uM; type: ADME
[7] = Oral bioavailability in rat at 1 to 30 mg/kg; type: ADME, organism-based; conditions: in vivo
In short: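 Rats received 1–30 mg/kg orally as the hydrochloride salt dissolved in water. Oral bioavailability was determined against iv data.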

[8] = molecular target: T1, Cytochrome P450 2D6 (Homo sapiens, UniProt P10635); test: Binding affinity to human CYP2D6 using bufuralol as substrate; type: ADME
[9] = tested on: Liver microsomes; test: Metabolic stability in human liver microsome assessed as ratio of half life between CYP2D6-deficient microsome and CYP2D6-deficient microsome with addition of exogenous CYP2D6; type: ADME
In short: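 Half-lives were measured in CYP2D6-deficient human liver microsomes with and without added exogenous CYP2D6. The value is the ratio of the half-life without CYP2D6 to the half-life with it.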

[10] = molecular target: T1, Cytochrome P450 2D6; test: as §2; type: ADME; conditions: 5 µM
[11] = tested on: Gerbillinae; test: Inhibition of [Sar9, Met(O2)11]SP-induced foot tapping in gerbil at 1 mg/kg, sc relative to CP-122721; conditions: dose 1 mg/kg, route subcutaneous; for inhibition in vivo at 1 mg/kg: Gerbillinae, sc
[12] = tested on: Mustela putorius furo; test: Antiemetic activity against cisplatin-induced emesis in ferrets at 0.3 mg/kg, sc; type: functional; conditions: route subcutaneous
In short: as §1

[13] = Oral bioavailability in dog at 5 mg/kg; type: ADME, organism-based, Canis lupus familiaris; conditions: in vivo
In short: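 Dogs were dosed orally at 5 mg/kg as a water solution. Oral bioavailability was determined.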

[14] = molecular target: Sodium channel protein type 2 subunit alpha (Rattus norvegicus, UniProt P04775); test: Displacement of [3H]batrachotoxinin from rat sodium channel type 2A subunit expressed in CHO-CNa2A cells […]; type: cell-based
Chain of Sodium channel protein type 2 subunit alpha (P04775 whole entry): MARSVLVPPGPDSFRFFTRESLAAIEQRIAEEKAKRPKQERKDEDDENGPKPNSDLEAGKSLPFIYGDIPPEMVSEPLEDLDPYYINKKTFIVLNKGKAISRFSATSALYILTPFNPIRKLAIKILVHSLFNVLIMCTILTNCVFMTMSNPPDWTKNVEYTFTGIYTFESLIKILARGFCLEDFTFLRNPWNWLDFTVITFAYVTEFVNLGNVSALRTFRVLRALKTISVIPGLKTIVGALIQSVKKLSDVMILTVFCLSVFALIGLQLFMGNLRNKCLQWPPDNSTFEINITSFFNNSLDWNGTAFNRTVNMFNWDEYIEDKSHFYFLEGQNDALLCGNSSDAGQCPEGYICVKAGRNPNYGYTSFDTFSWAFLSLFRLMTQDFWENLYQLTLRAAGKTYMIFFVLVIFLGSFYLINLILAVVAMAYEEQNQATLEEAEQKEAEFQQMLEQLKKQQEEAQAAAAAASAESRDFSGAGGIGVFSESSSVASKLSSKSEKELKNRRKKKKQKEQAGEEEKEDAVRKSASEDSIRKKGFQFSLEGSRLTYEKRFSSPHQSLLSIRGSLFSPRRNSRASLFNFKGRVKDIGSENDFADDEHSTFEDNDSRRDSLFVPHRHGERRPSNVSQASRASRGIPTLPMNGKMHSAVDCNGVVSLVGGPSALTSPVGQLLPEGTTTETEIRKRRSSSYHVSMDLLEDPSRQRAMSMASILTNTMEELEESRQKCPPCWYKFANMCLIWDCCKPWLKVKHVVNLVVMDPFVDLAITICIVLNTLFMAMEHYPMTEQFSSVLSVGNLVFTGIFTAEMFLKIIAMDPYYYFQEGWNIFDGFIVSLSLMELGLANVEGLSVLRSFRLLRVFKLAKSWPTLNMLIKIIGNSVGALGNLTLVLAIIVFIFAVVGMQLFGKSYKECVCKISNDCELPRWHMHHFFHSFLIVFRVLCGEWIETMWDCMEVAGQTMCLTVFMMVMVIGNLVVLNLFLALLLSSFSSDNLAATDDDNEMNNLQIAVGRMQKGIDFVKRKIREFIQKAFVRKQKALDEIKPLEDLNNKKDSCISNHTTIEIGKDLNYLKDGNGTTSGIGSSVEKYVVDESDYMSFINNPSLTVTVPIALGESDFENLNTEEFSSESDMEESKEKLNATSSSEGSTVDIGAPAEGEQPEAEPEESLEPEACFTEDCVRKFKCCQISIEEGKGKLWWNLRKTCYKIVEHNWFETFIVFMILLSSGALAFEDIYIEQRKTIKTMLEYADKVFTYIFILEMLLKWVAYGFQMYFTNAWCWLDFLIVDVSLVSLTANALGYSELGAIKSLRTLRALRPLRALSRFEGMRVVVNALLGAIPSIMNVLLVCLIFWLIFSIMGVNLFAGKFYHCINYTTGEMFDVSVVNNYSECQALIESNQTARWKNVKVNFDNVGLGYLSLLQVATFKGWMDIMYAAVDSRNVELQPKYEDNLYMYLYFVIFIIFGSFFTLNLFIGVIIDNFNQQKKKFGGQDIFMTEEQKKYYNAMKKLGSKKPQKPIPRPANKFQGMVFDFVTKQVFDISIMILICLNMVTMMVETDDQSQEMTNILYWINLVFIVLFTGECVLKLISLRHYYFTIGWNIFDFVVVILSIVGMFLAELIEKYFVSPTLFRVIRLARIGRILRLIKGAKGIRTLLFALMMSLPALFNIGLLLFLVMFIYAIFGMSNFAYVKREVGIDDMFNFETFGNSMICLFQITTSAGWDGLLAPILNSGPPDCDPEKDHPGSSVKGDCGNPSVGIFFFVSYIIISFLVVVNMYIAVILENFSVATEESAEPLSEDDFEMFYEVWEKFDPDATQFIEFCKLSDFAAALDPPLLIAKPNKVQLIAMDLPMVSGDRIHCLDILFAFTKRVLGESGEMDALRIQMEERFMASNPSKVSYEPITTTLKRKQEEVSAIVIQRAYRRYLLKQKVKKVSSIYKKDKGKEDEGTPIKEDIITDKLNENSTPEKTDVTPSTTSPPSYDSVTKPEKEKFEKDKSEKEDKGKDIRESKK

[15] = Half life in dog at 1 mg/kg, iv; type: ADME, organism-based, Canis lupus familiaris; set-up: dose 1 mg/kg, route intravenous; conditions: in vivo
In short: (§3)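 Dogs received 1 mg/kg iv. Plasma clearance, steady-state volume of distribution and half-life were derived.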

[16] = Displacement of [3H]desmethoxyverapamil from L-type calcium channel
[17] = Clearance in dog at 1 mg/kg, iv; type: ADME, organism-based, Canis lupus familiaris; set-up: dose 1 mg/kg, route intravenous; conditions: in vivo
In short: as §3

[18] = Volume of distribution at steady state in rat at 0.3 mg/kg, iv; type: ADME, organism-based; set-up: dose 0.3 mg/kg, route intravenous; conditions: in vivo, read-out: Vdss
In short: (§4)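 Rats received 0.3 mg/kg iv. Plasma clearance, steady-state volume of distribution and half-life were derived from plasma levels.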

[19] = Volume of distribution at steady state in dog at 1 mg/kg, iv; type: ADME, organism-based, Canis lupus familiaris; set-up: dose 1 mg/kg, route intravenous; conditions: in vivo, read-out: Vdss
In short: as §3

[20] = Clearance in rat at 0.3 mg/kg, iv; type: ADME, organism-based; set-up: dose 0.3 mg/kg, route intravenous; conditions: in vivo
In short: as §4

[21] = Half life in rat at 0.3 mg/kg, iv; type: ADME, organism-based; set-up: dose 0.3 mg/kg, route intravenous; conditions: in vivo
In short: as §4

[22] = substrate: COc1cc2c(cc1CN[C@H]1CCCN[C@H]1c1ccccc1)[C@](C)(C(F)(F)F)OCC2; test: Activity of CYP2D6 for hydroxylation in human liver microsomes; type: ADME, Microsome
[23] = substrate: COc1cc2c(cc1CN[C@H]1CCCN[C@H]1c1ccccc1)[C@](C)(C(F)(F)F)OCC2; test: Activity of CYP2D6 for N-dealkylation in human liver microsomes; type: ADME, Microsome
[24] = Mustela putorius, sc, read-out: ED90

Molecule: COc1ccc(OC(F)(F)F)cc1CN[C@H]1CCCN[C@H]1c1ccccc1
- ED50 [1]: 0.28 mg/kg
- ED100 [2]: >=0.3 mg kg-1
- ED90 [2, 24]: 0.09 mg/kg

Molecule: COc1cc2c(cc1CN[C@H]1CCCN[C@H]1c1ccccc1)C(C(F)(F)F)OC2 (mixture of isomers)
- IC50 [3]: < 0.1 nM
- % inhibition at 0.1 mg/kg ([4]; Gerbillinae, sc): 84%
- inhibition in vivo at 0.1 mg/kg [5]: 99%
- inhibition at 5 µM [6]: 66.4%

Molecule: COc1cc2c(cc1CN[C@H]1CCCN[C@H]1c1ccccc1)[C@](C)(C(F)(F)F)OCC2.Cl.Cl
- bioavailability [7]: < 1%

Molecule: COc1cc2c(cc1CN[C@H]1CCCN[C@H]1c1ccccc1)[C@@](C)(C(F)(F)F)OCC2
- IC50 [3]: 0.34 nM

Molecule: COc1ccc(C(C)C)cc1CN[C@H]1C2CCN(CC2)[C@H]1C(c1ccccc1)c1ccccc1 [EZLOPITANT]
- ED90 [2, 24]: 2.1 mg/kg
- Ki [8]: 420 nM
- inhibition at 5 µM [6]: 64.1%
- Ratio [9]: 1.8

Molecule: COc1cc2c(cc1CN[C@H]1CCCN[C@H]1c1ccccc1)C(C(F)(F)F)CCC2 (mixture of isomers; 17)
- IC50 [3]: 0.5 nM
- ED100 [2]: 1 mg/kg
- ED90 [2, 24]: 0.17 mg/kg
- inhibition in vivo at 0.1 mg/kg ([4]; Gerbillinae, sc): 55%
- inhibition (INH) [10]: 76.5%
- Ratio [9]: 7.35
- inhibition (INH) [11]: 77%

Molecule: COc1ccc(C(C)C(F)(F)F)cc1CN[C@H]1CCCN[C@H]1c1ccccc1 (mixture of isomers)
- IC50 [3]: 0.4 nM
- ED50 [1]: 0.82 mg/kg
- ED90 [2]: 0.3 mg/kg
- ED100 [2]: >=1 mg kg-1
- Ki [8]: 840 nM
- inhibition at 5 µM [6]: 65.9%
- Ratio [9]: 2.2

Molecule: COc1cc2c(cc1CN[C@H]1CCCN[C@H]1c1ccccc1)C(C)(C(F)(F)F)OC2 (mixture of isomers; 16)
- IC50 [3]: 0.16 nM
- inhibition in vivo at 0.3 mg/kg [12]: 99%
- inhibition (INH) [4]: 87%
- inhibition (INH) [10]: 81%
- inhibition (INH) [11]: 94%

Molecule: COc1ccc(C(C)(OC)C(F)(F)F)cc1CN[C@H]1CCCN[C@H]1c1ccccc1 (mixture of isomers)
- ED50 [1]: 0.11 mg/kg
- inhibition in vivo at 0.1 mg/kg ([4]; Gerbillinae, sc): 63%
- inhibition in vivo at 0.1 mg/kg [5]: 15%
- inhibition at 5 µM [6]: 62.6%
- inhibition in vivo at 1 mg/kg [11]: 55%

Molecule: COc1cc2c(cc1CN[C@H]1CCCN[C@H]1c1ccccc1)[C@](C)(C(F)(F)F)OCC2.O
- bioavailability [13]: 9.8%

Molecule: COc1cc2c(cc1CN[C@H]1CCCN[C@H]1c1ccccc1)C(C)(C(F)(F)F)CCC2 (mixture of isomers; 21)
- IC50 [3]: < 0.1 nM
- Ki [8]: 120 nM
- inhibition (INH) [4]: 86%
- inhibition in vivo at 0.1 mg/kg [5]: 97%
- Ratio [9]: 1.8
- inhibition (INH) [11]: 91%

Molecule: COc1ccc(C(OC)C(F)(F)F)cc1CN[C@H]1CCCN[C@H]1c1ccccc1 (mixture of isomers)
- IC50 [3]: < 0.1 nM
- inhibition at 5 µM [6]: 92.9%
- inhibition in vivo at 1 mg/kg [11]: 67%

Molecule: COc1cc2c(cc1CN[C@H]1CCCN[C@H]1c1ccccc1)[C@](C)(C(F)(F)F)OCC2
- IC50 [14]: 48 nM
- IC50 [3]: < 0.1 nM
- Ki [3]: 0.2 nM
- half-life [15]: 3.8 h
- ED50 [1]: 0.043 mg/kg
- IC50 [16]: 164 nM
- ED90 [2, 24]: 0.07 mg/kg
- clearance [17]: 31.7 mL/min/kg
- Vd [18]: 7 L/kg
- Vd [19]: 11 L/kg
- clearance [20]: 11 mL/min/kg
- half-life [21]: 8.8 h

Molecule: COc1ccc(C(C)(F)C(F)(F)F)cc1CN[C@H]1CCCN[C@H]1c1ccccc1 (mixture of isomers)
- IC50 [3]: < 0.1 nM
- inhibition in vivo at 0.1 mg/kg ([4]; Gerbillinae, sc): 30%
- inhibition in vivo at 1 mg/kg [11]: 57%

B1: Cytochrome P450 2D6 (Homo sapiens) (protein)
chain: MGLEALVPLAVIVAIFLLLVDLMHRRQRWAARYPPGPLPLPGLGNLLHVDFQNTPYCFDQLRRRFGDVFSLQLAWTPVVVLNGLAAVREALVTHGEDTADRPPVPITQILGFGPRSQGVFLARYGPAWREQRRFSVSTLRNLGLGKKSLEQWVTEEAACLCAAFANHSGRPFRPNGLLDKAVSNVIASLTCGRRFEYDDPRFLRLLDLAQEGLKEESGFLREVLNAVPVLLHIPALAGKVLRFQKAFLTQLDELLTEHRMTWDPAQPPRDLTEAFLAEMEKAKGNPESSFNDENLRIVVADLFSAGMVTTSTTLAWGLLLMILHPDVQRRVQQEIDDVIGQVRRPEMGDQAHMPYTTAVIHEVQRFGDIVPLGVTHMTSRDIEVQGFRIPKGTTLITNLSSVLKDEAVWEKPFRFHPEHFLDAQGHFVKPEAFLPFSAGRRACLGEPLARMELFLFFTSLLQHFSFSVPTGQPRPSHHGVFAFLVSPSPYELCAVPR
- Km [22]: 16.6 µM
- Km [23]: 2.3 µM
